Screening results as filed in PubChem BioAssay.
TNAP inh hiacc: inhibitors of human TNAP at high phosphate acceptor concentration | P05186 | purified TNAP, CDP-star luminescence, 1 M DEA | inhibition, % at 20 µM | hit rate 0.03% among 200,000 | AID 1135;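 active = over 50% inhibition of tissue-nonspecific alkaline phosphatase at 20 µM in the single-dose screen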;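 note: plate controls were DMSO wells for no effect and EDTA-quenched wells as full inhibition for full effect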
Target sequence (P05186 whole entry, looked up): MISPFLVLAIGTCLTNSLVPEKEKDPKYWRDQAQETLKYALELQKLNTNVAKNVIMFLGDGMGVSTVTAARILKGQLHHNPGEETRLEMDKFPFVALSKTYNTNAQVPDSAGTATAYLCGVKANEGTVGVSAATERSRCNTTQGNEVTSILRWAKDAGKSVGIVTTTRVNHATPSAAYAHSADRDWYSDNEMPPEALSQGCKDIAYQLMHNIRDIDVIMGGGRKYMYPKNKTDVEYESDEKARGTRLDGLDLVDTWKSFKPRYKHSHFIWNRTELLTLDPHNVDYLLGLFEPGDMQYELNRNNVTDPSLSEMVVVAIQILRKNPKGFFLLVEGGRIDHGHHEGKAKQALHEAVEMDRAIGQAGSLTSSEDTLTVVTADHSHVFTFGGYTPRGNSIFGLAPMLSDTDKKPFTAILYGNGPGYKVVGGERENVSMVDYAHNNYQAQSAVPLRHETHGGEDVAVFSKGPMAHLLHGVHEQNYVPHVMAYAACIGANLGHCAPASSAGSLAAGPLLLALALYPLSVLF
TNF death inh: inhibitors of TNF-alpha induced necroptosis in Jurkat FADD-/- cells. hit rate 0.068% among 220,000. Jurkat FADD-/- TNF necroptosis rescue, ATP luminescence, 24 h; 0 = TNF only, 100 = no-TNF cells. AID 463075. activation (protection from cell death), % at 10 µM;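 active = activation, meaning protection from cell death, of at least 50% relative to plate controls; inactive = activation below 50%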;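 note: necroptosis triggered by 40 ng/mL TNF-alpha added together with compound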
sdo1 growth: restores growth of sdo1-depleted yeast | S. cerevisiae sdo1-depleted JHY4D growth rescue, OD600 30 h; stronger effect = higher value; pdr5 snq2 efflux-pump mutant strain | z-score at 10 µM | hit rate 0.21% among 140,000;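 active = z-score above 3 at both the 24 hr and the 30 hr optical density reads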;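 note: z-score against mean and SD of all compound wells on the same plate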
TNAP act hiacc: TNAP (human) activation, high acceptor. 200,000 tested, under 10 active. activation factor at 20 µM. AID 1136. purified TNAP, CDP-star luminescence, 1 M DEA, 30 min; stronger effect = higher value; 0 = EDTA background, 1 = DMSO-only activity. P05186;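 active = activation factor at least 2 at 20 µM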
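system = human TNAP | amount = enzyme diluted 1/800 final | reagent = 100 µM CDP-star substrate | signal = luminescent substrate turnover signal | dosing = one dose, 20 µM | benchmarks = EDTA negative control, DMSO positive control | measure = activation factor | timing = 30 min reaction, room temperature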
TNAP inh noacc: blocks human TNAP activity with no phosphate acceptor present; P05186; purified TNAP, CDP-star luminescence, 30 min; inhibition, % at 20 µM; hit rate 0.26% among 200,000; AID 1012;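 active = tissue-nonspecific alkaline phosphatase inhibition above about 50% at 20 µM in the single-dose screen, limit read from the data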;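 note: 0% = DMSO negative control and 100% = EDTA positive control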
L929 necroptosis: L929 zVAD cell death inhibition; L929 zVAD necroptosis rescue, ATP luminescence, 24 h; with zVAD 60 µM; viability rescue, % at 10 µM; hit rate 0.38% among 220,000; AID 1377;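 active = activation, scaled between plate controls, above about 75%, limit read from the data; inactive = activation under that limit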;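 note: 0% = zVAD with DMSO and 100% = DMSO alone without zVAD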
zVAD death conf: confirmed blocker of zVAD induced death in L929 cells. shares compounds with L929 necroptosis. L929 zVAD-induced necroptosis rescue, ATP luminescence, 24 h. activation (protection from necroptosis), % at 10 µM. hit rate 16% among 760. AID 463117;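 active = mean protection from necroptosis of at least 50% over duplicate tests; inactive = mean protection below 50%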;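 note: 0% = cells with zVAD alone and 100% = vehicle cells without zVAD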
An asterisk follows results filed as active; x = no result shown. Most compounds without a hit are left out; they make up all but 0.81% or so of the library.

SMILES | TNAP inh hiacc | TNF death inh | sdo1 growth | TNAP act hiacc | TNAP inh noacc | L929 necroptosis | zVAD death conf
CCN1CCN(Cc2ccc(NC(=O)c3ccc(C)c(NC(=O)c4csc(-c5ccncc5)n4)c3)cc2C(F)(F)F)CC1 | x | -4.3 | x | x | x | 84.4* | 80.7*
COc1ccc(-c2cc(=O)c3cc(O)ccc3o2)cc1 | 1.2 | -1.9 | x | 1 | -6.3 | 75.9* | 30.4
Clc1ccc(/C=N/Nc2ncnc3nc[nH]c23)cc1 | x | -10.1 | x | x | x | 78.1* | 43.1
Cc1cccc(NC(=O)Nc2ccc(C)c(C)c2)n1 | 0.2 | -1.4 | -0.1 | 1 | -7.1 | 75.0* | 6.3
CCOC(=O)CC1C(=O)NCCN1S(=O)(=O)c1ccc(Cl)cc1Cl (stereo unspecified) | -5.5 | -4.6 | 0.5 | 1.1 | -6.5 | -0.2 | x
c1ccc(-c2csc3ncnc(NCc4ccccn4)c23)cc1 | x | -11.2 | x | x | x | 78.3* | 3.9
O=C(COc1ccccc1)c1cn(CC(=O)N2CCCC2)c2ccccc12 | -2.8 | 0.0 | x | 1 | -2.9 | -0.8 | x
CC(C)C(c1nnnn1CCc1ccccc1)N1CCSCC1 (stereo unspecified) | 0.6 | 1.1 | x | 1 | -2.3 | -0.9 | x
Cc1ccc2c(C)nc(Nc3nc(CSc4nc5ccccc5[nH]4)cc(=O)[nH]3)nc2c1 | -4.9 | -21.7 | -0.33 | 1 | -231.1 | 87.0* | 52.8*
O=c1cc(-c2ccccc2)oc2ccc(O)cc12 | x | -2.7 | x | x | x | 73.0 | x
CC1(C)CC(=O)C=C(Nc2cc(-c3ccccc3)[nH]n2)C1 | -8.1 | 12.3 | 0.38 | 1.1 | 33.1 | 90.8* | 24.0
Clc1ccccc1-c1nnc2n1CCCCC2 | x | 7.1 | x | x | x | 1.0 | x
COc1ccc(/C=N/Nc2ncc(Br)cn2)c(OC)c1 | -12.3 | 19.6 | x | 1.1 | -2.6 | 84.8* | 0.7
COC(=O)Cc1[nH]c(=S)[nH]c1C(=O)OC | x | 1.9 | x | x | x | 0.4 | x
O=C(c1cccs1)n1nc(-c2cccnc2)nc1NCc1ccco1 | 1.4 | 0.6 | x | 1 | 10.0 | 2.0 | x
Cc1c(C(=O)N2CCc3ccccc3C2)oc2ccc(S(=O)(=O)N3CC(C)CC(C)C3)cc12 (stereo unspecified) | 3.8 | -0.8 | 0.64 | 1 | -2.2 | -1.1 | x
CCC(=O)n1nc(-c2cccnc2)nc1NCc1ccccc1 | -1.2 | 2.4 | x | 1 | 11.8 | 79.3* | 7.6
CCN1CCN(Cc2ccc(NC(=O)c3cc(NC(=O)N4CCNC4=O)cc(OC)c3)cc2C(F)(F)F)CC1 | x | -7.6 | x | x | x | 77.8* | 64.3*
CCN1CCN(Cc2ccc(NC(=O)c3cc(NC(=O)c4ccno4)cc(OC)c3)cc2C(F)(F)F)CC1 | x | -8.4 | x | x | x | 77.2* | 73.0*
CC(=O)Nc1ccc(NC(=O)Nc2ccc(C)c(C)c2)cc1 | -1.3 | -2.6 | x | 1 | -1.4 | 79.5* | 1.2
CCCn1nnnc1NC(=O)COc1ccc(Br)cc1 | -5.9 | 0.1 | x | 1.1 | -12.9 | 0.8 | x
Cc1ccc(N2CN(CCc3ccccc3)CNC2=S)cc1 | x | -0.2 | x | x | x | 0.5 | x
Cc1cnc(NC(=O)c2ccco2)s1 | -3.6 | -0.2 | -0.57 | 1 | -8.9 | 83.0* | 9.6
O=C1CSC(c2ccccn2)N1c1ccc(F)cc1F (stereo unspecified) | -5.5 | 1.1 | x | 1.1 | -16.7 | 0.3 | x
COc1ccc(NC(=O)Nc2nnc(C(C)C)s2)cc1 | -0.7 | -2.3 | 0.47 | 1 | -1.3 | 95.3* | 2.7
SMILES | TNAP inh hiacc | TNF death inh | sdo1 growth | TNAP act hiacc | TNAP inh noacc | L929 necroptosis | zVAD death conf
O=C(c1cccc(F)c1)N1CCCC(C(=O)N2CCN(c3ccccc3)CC2)C1 (stereo unspecified) | x | 1.9 | x | x | x | 0.3 | x
ClC1=C(Cl)C(Cl)=C(Cl)C1=C/C=C/c1ccccc1 | x | -28.6 | x | x | x | 112.2* | 3.4
CC1(C)CC(=O)C=C(NCc2ccccc2)C1 | -1.4 | 3.0 | 1.23 | 1 | -9.4 | 0.1 | x
OCCNc1nc(-c2ccccc2)nc2ccccc12 | -6.4 | 0.3 | x | 1.1 | -10.0 | 5.2 | x
CCCC(=O)n1nc(-c2cccnc2)nc1NCc1cccs1 | 0.4 | 1.7 | x | 1 | 47.5 | 77.1* | 0.7
C/C(=N\OCc1ccccc1C#N)c1cc2ccccc2o1 | -8.1 | 0.5 | x | 1.1 | -4.0 | 0.1 | x
Cc1cnc(NC(=O)c2cc3c(s2)CCCC3)s1 | -5.3 | 47.5 | -1.33 | 1.1 | -8.8 | 79.1* | 79.0*
CCCCCC(=O)NC(=S)Nc1ccc(Cl)cn1 | 0.2 | 1.3 | 0.01 | 1 | -3.5 | 0.2 | x
